Where a SMILES comes first, the peptide text is derived from it. Bridges are numbered along the chain shown (N, C = ends). [ ]: non-standard residue; d: D form. The star is where a group is joined. X1 = CC[C@H](C)CCCCC(=O)*; βNA = c1ccc2cc(N*)ccc2c1; Dab = NCC[C@H](N)C(=O)O
Tests used:
[1] = Toxicity in CHO cells assessed as reduction in cell viability incubated for 24 hrs by WST1 assay; type: cell-based; details: Chinese hamster (Cricetulus griseus)
How it was run: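 CHO-K1 cells in McCoy's 5A with 10% FCS, exposed in triplicate to 30–1200 μM compound for 24 h at 37°C. After PBS washes, 30 min in medium with 10% WST-1; absorbance at 450 nm. IC50 is the concentration giving 50% loss of viable cells.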

Salmonella typhimurium [2] = experiment: Potentiation of chloramphenicol-induced antibacterial activity against Salmonella enterica subsp. enterica serovar Typhimurium BN10055 assessed as ratio of the chloramphenicol alone MIC to […] in presence of MIC/4 level of compound incubated for 18 hrs; type: functional
How it was run: (§1)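 Broth microdilution in MH broth, 10^5 CFU inoculum, two-fold antibiotic dilutions, with or without compound at MIC/4. MIC is the lowest concentration with no visible growth after 18 h at 37°C. Gain is antibiotic MIC alone divided by MIC with compound. MICs repeated in at least three independent experiments; up to 5% DMSO.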

Salmonella typhimurium [3] = experiment: Potentiation of nalidixic acid-induced antibacterial activity against Salmonella enterica subsp. enterica serovar Typhimurium BN10055 assessed as ratio of the nalidixic acid alone MIC to […] in presence of MIC/4 level of compound incubated for 18 hrs; type: functional; how it was run: as §1
Klebsiella aerogenes [4] = experiment: Potentiation of erythromycin-induced antibacterial activity against Enterobacter aerogenes Ea289 assessed as ratio of the erythromycin alone MIC to erythromycin MIC in presence of MIC/4 level of compound incubated for 18 hrs
Salmonella typhimurium [5] = experiment: Potentiation of erythromycin-induced antibacterial activity against Salmonella enterica subsp. enterica serovar Typhimurium BN10055 assessed as ratio of the erythromycin alone MIC to erythromycin MIC in presence of MIC/4 level of compound incubated for 18 hrs; type: functional; how it was run: as §1
Klebsiella aerogenes [6] = experiment: Potentiation of doxycycline-induced antibacterial activity against Enterobacter aerogenes Ea289 assessed as ratio of the doxycycline alone MIC to doxycycline MIC in presence of MIC/4 level of compound incubated for 18 hrs; type: functional; how it was run: as §1
Klebsiella aerogenes [7] = experiment: Potentiation of chloramphenicol-induced antibacterial activity against Enterobacter aerogenes Ea289 assessed as ratio of the chloramphenicol alone MIC to […] in presence of MIC/4 level of compound incubated for 18 hrs; type: functional; how it was run: as §1
Salmonella typhimurium [8] = experiment: Potentiation of doxycycline-induced antibacterial activity against Salmonella enterica subsp. enterica serovar Typhimurium BN10055 assessed as ratio of the doxycycline alone MIC to doxycycline MIC in presence of MIC/4 level of compound incubated for 18 hrs; type: functional; how it was run: as §1
Klebsiella aerogenes [9] = experiment: Potentiation of nalidixic acid-induced antibacterial activity against Enterobacter aerogenes Ea289 assessed as ratio of the nalidixic acid alone MIC to nalidixic acid MIC in presence of MIC/4 level of compound incubated for 18 hrs
Klebsiella aerogenes [10] = experiment: Inhibition of AcrAB-TolC in Enterobacter aerogenes Ea289 assessed as retention of 1,2'diNA dye within bacterial membranes at 100 uM relative to control; design: scale not given: the % may be the effect or the level left
How it was run: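 Stationary-phase cells at OD600 0.25 in potassium phosphate buffer pH 7.0 with CCCP 5 µM, loaded overnight with 1,2'-diNA 32 µM at 37°C, washed, compound added at 100 µM. Glucose 50 mM added at 300 s to energize efflux. Fluorescence (ex 370/em 420 nm) read every 30 s at 37°C; PAβN 100 µM as reference.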

Klebsiella aerogenes [11] = experiment: Potentiation of chloramphenicol-induced antibacterial activity against Enterobacter aerogenes Ea289 assessed as efficiency index by measuring sum of gain factor for each test compound reported for chloramphenicol/nalidixic acid/doxycycline/erythromycin and divided by concentration of test compound; type: functional; details: pooled result: one value given for 2 cell lines, strains, targets or settings
How it was run: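 Gain factors (antibiotic MIC alone / MIC with compound at MIC/4; broth dilution, 18 h, 37°C) for erythromycin, doxycycline, nalidixic acid and chloramphenicol are summed, then divided by the compound concentration used in the assay.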

[12] = Toxicity index, ratio of IC50 for toxicity in CHO cells to concentration of test compound causing at least 8 times decrease of MIC of almost 3 antibiotics (chloramphenicol/nalidixic acid/doxycycline/erythromycin ) against Enterobacter aerogenes Ea289; type: cell-based; details: hamster, pooled result: one value given for 2 cell lines, strains, targets or settings
Klebsiella aerogenes [13] = experiment: Induction of cell transmembrane potential disruption in Enterobacter aerogenes Ea289 assessed as membrane potential by measuring fluorescence level at 100 uM by [DiSC3(5)] based assay (reference value: 0.2%)

SMILES | IC50 at 24 h [1] | Ratio (Salmonella typhimurium [2]) | Ratio (Salmonella typhimurium [3]) | Ratio (Klebsiella aerogenes [4]) | Ratio (Salmonella typhimurium [5]) | Ratio (Klebsiella aerogenes [6]) | Ratio (Klebsiella aerogenes [7]) | Ratio (Salmonella typhimurium [8]) | Ratio (Klebsiella aerogenes [9]) | Activity (Klebsiella aerogenes [10]) | Activity_index (Klebsiella aerogenes [11]) | selectivity ratio [12] | Activity (Klebsiella aerogenes [13])
CC(C)=CCCC(C)=CCNCCN | 36.2 µM | 8 | 16 | 4 | 1 | 32 | 4 | 16 | 4 | – | – | – | –
N=C(N)NCCC[C@H](NC(=O)[C@@H](N)Cc1ccccc1)C(=O)Nc1ccc2ccccc2c1 [PABETAN] (H-Phe-Arg-βNA) | – | 8 | 64 | 8 | 8 | 16 | 16 | 16 | 8 | 25% | – | – | –
CC(C)=CCCC(C)=CCNCCCN1CCOCC1 | > 150 µM | 2 | 1 | 1 | 1 | 2 | 1 | 2 | 1 | – | – | – | –
CC(C)=CCC/C(C)=C\CCC(C)=CCNCCNCCNCCNCCN | 43.5 µM | 8 | 16 | 8 | 1 | 32 | 8 | 4 | 16 | – | 1.49 | 5.37 | –
CC(C)=CCC/C(C)=C\CCC(C)=CCNCCCOCCCCOCCCN | > 150 µM | 4 | 16 | 2 | 4 | 8 | 4 | 8 | 2 | – | – | – | –
CC(C)=CCCC(C)=CCNCCCN1CCCC1 | > 150 µM | 2 | 4 | 1 | 1 | 2 | 1 | 2 | 2 | – | – | – | –
CC(C)=CCCC(C)=CCNCCCN(C)CCCN | > 150 µM | 16 | 32 | 32 | – | 16 | 16 | 16 | 8 | – | 0.01 | 0.06 | –
CC(C)=CCC/C(C)=C\CCC(C)=CCNCCCNCCCN | 30.2 µM | 8 | 64 | 64 | 8 | 32 | 8 | 32 | 8 | – | 3.58 | 3.86 | –
CC(C)=CCCC(C)=CCNCCCN1CCCC1=O | > 150 µM | 1 | 1 | 2 | 1 | 2 | 1 | 1 | 1 | – | – | – | –
CC(C)=CCC/C(C)=C\CCC(C)=CCNCCCCCN | 38.4 µM | 8 | 16 | 32 | 2 | 64 | 16 | 16 | 8 | – | – | – | –
CC(C)=CCC/C(C)=C\CCC(C)=CCNCCCN1CCOCC1 | 57.6 µM | 8 | 32 | 16 | 4 | 32 | 8 | 16 | 8 | – | – | – | –
CC(C)=CCC/C(C)=C\CCC(C)=CCNCCN | 32.3 µM | 8 | 64 | 128 | 32 | 8 | 4 | 32 | 8 | – | – | – | –
CC(C)=CCC/C(C)=C\CCC(C)=CCNCCCN(CCCN)CCCN | > 150 µM | 16 | 128 | 4 | 1 | 16 | 32 | 8 | 16 | – | 3.54 | 19.2 | –
CC(C)=CCC/C(C)=C\CCC(C)=CCNCCCNCCCCNCCCN | 143 µM | 32 | 64 | 8 | – | 16 | 16 | 8 | 32 | – | 1.61 | 9.15 | –
CC(C)=CCC/C(C)=C\CCC(C)=CCNCCCN(C)CCCN | 10.5 µM | 16 | 128 | 128 | 8 | 64 | 8 | 64 | 32 | – | 7.17 | 1.34 | –
CC[C@H](C)CCCCC(=O)N[C@@H](CCN)C(=O)N[C@H](C(=O)N[C@@H](CCN)C(=O)N[C@H]1CCNC(=O)[C@H]([C@@H](C)O)NC(=O)[C@H](CCN)NC(=O)[C@H](CCN)NC(=O)[C@H](CC(C)C)NC(=O)[C@@H](Cc2ccccc2)NC(=O)[C@H](CCN)NC1=O)[C@@H](C)O (X1-[Dab]T[Dab][Dab][Dab][dF]L[Dab][Dab]T; lactam 4-C) | – | – | – | – | – | – | – | – | – | – | – | – | 14%
CC(C)=CCC/C(C)=C\CCC(C)=CCNCCCCN | 18.1 µM | 8 | 64 | 256 | 4 | 64 | 16 | 16 | 16 | – | – | – | –
CC(C)=CCC/C(C)=C\CCC(C)=CCNCCCN1CCN(CCCN)CC1 | 33.8 µM | 8 | 64 | 128 | 4 | 128 | 8 | 32 | 32 | – | – | – | –
CC(C)=CCCC(C)=CCNCCCN | > 150 µM | 8 | 32 | 32 | – | 16 | 8 | 16 | 8 | – | – | – | –
CC(C)=CCCC(C)=CCNCCCNCCCCNCCCN | > 150 µM | 16 | 64 | 4 | 2 | 16 | 8 | 16 | 16 | – | 0.57 | 4.8 | –
CC(C)=CCC/C(C)=C\CCC(C)=CCNCCCN | 32.1 µM | 32 | 128 | 256 | 64 | 64 | 16 | 32 | 16 | – | – | – | –
CCN(CC)CCCNCCCNCC=C(C)CCC=C(C)C | 30.9 µM | 16 | 64 | 32 | 8 | 32 | 16 | 32 | 8 | – | 1.66 | 1.98 | –
CC(C)=CCC/C(C)=C\CCC(C)=CCNCCCN1CCCC1 | 85.3 µM | 16 | 128 | 64 | 16 | 32 | 16 | 32 | 16 | – | – | – | –
